Active and inactive are the calls of the source. No cut-off for these calls is given here.
Assays:
Mus musculus [1] = assay: Rotarod toxicity test in Phase-I screening was determined; Inactive up to 300 mg/kg; format: organism-based; design: dose 300 mg/kg; conditions: in vivo
How it was run: (§1)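 Phase I qualitative screen run by the NINCDS Anticonvulsant Drug Development Program. Mice (1-4 per group) received 30, 100 or 300 mg/kg ip as suspensions in 30% polyethylene glycol 400 unless otherwise noted. Testing was 30 min after dosing in the MES, subcutaneous Metrazol or rotorod toxicity model.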

Mus musculus [2] = assay: Anticonvulsant activity in mice, induced by maximal electroshock for Phase-I screening; Inactive up to 300 mg/kg; format: functional, organism-based; design: dose 300 mg/kg
How it was run: (§2)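 NINCDS Anticonvulsant Drug Development Program qualitative phase I screen in mice (1-4 per dose) at 30, 100 and 300 mg/kg, given ip as suspensions in 30% PEG 400 (some in 0.5% methylcellulose). Challenge 30 min post-dose with maximal electroshock or subcutaneous Metrazol.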

Mus musculus [3] = assay: Anticonvulsant activity in mice, induced by subcutaneous administration of Metrazol for Phase-I screening; Inactive up to 300 mg/kg; format: functional, organism-based; design: dose 300 mg/kg; how it was run: as §2
[4] = molecular target: Sodium channel alpha subunits; brain (Types I, II, III) (Rattus norvegicus, UniProt P04775+P04774+P08104); assay: In vitro inhibition of [3H]-BTX-B binding to sodium channels in rat brain synapto-neurosomes; format: tissue-based
How it was run: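 Rat cerebral cortex synaptoneurosomes were prepared by glass-glass homogenization in choline chloride/HEPES/glucose/MgSO4/KCl buffer, then spun at 1000g for 15 min at 4 °C. Incubation was 40 min at 25 °C with 10 nM [3H]BTX-B, 50 µg/mL scorpion venom, about 980 µg protein and varying compound concentrations (final MeOH <1%). Bound label was collected by filtration and scintillation counting. Nonspecific binding was taken with 250 µM veratridine. IC50 is the concentration giving 50% inhibition of specific binding.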

Mus musculus [5] = assay: Anticonvulsant activity in mice, (induced by subcutaneous administration of Metrazol.) after 0.25 hr of administration, for Phase-II screening; Inactive; format: functional, organism-based
How it was run: (§3)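 Phase II quantitative evaluation in mice by the NINCDS program. Dosing was ip as suspensions in 0.5% methylcellulose or 30% polyethylene glycol 400. ED50 (MES or subcutaneous Metrazol) or TD50 (rotorod) in mg/kg was derived with 95% confidence intervals, measured at the stated time after administration.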

Mus musculus [6] = assay: Anticonvulsant activity in mice(induced by maximal electroshock )after 0.25 hr of administration, for Phase-II screening; format: functional; how it was run: as §3
Mus musculus [7] = assay: Anticonvulsant activity in mice, induced by subcutaneous administration of Metrazol for Phase-I screening; Active at 300 mg/kg; format: functional, organism-based; design: dose 300 mg/kg; how it was run: as §1
Mus musculus [8] = assay: Anticonvulsant activity in mice, (induced by subcutaneous administration of Metrazol.) after 0.5 hr of administration, for Phase-II screening; format: functional; conditions: sc; how it was run: as §3
Mus musculus [9] = assay: Anticonvulsant activity in mice, induced by maximal electroshock for Phase-I screening; Active at 300 mg/kg; format: functional, organism-based; design: dose 300 mg/kg; how it was run: as §1
[10] = Rotarod toxicity test for the compound in Phase-II screening was determined; format: organism-based; conditions: mouse, in vivo
Mus musculus [11] = assay: Anticonvulsant activity in mice(induced by maximal electroshock )after 0.5 hr of administration, for Phase-II screening; format: functional; how it was run: as §3
Mus musculus [12] = assay: Anticonvulsant activity in mice, induced by maximal electroshock for Phase-I screening; Active at 100 mg/kg; format: functional, organism-based; design: dose 100 mg/kg; how it was run: as §1
Mus musculus [13] = assay: Rotarod toxicity test in Phase-I screening was determined; Active at 30 mg/kg; format: organism-based; design: dose 30 mg/kg; conditions: in vivo; how it was run: as §1
Mus musculus [14] = assay: Anticonvulsant activity in mice, induced by subcutaneous administration of Metrazol for Phase-I screening; Active at 30 mg/kg; format: functional, organism-based; design: dose 30 mg/kg; how it was run: as §1
Mus musculus [15] = assay: Anticonvulsant activity in mice (induced by maximal electroshock )after 0.5 hr of administration, for Phase-II screening; format: functional; how it was run: as §3
Mus musculus [16] = assay: Anticonvulsant activity in mice, induced by maximal electroshock for Phase-I screening; active at 100 mg/kg; format: functional, organism-based; design: dose 100 mg/kg; how it was run: as §1
Mus musculus [17] = assay: Rotarod toxicity test in Phase-I screening was determined; active at 100 mg/kg; format: organism-based; design: dose 100 mg/kg; conditions: in vivo; how it was run: as §1
Mus musculus [18] = assay: Anticonvulsant activity in mice(induced by maximal electroshock) after 0.25 hr of administration, for Phase-II screening; format: functional; how it was run: as §3
Mus musculus [19] = assay: Anticonvulsant activity in mice, (induced by subcutaneous administration of Metrazol) after 0.25 hr of administration, for Phase-II screening; format: functional; conditions: sc; how it was run: as §3
Mus musculus [20] = assay: Anticonvulsant activity in mice, induced by subcutaneous administration of Metrazol for Phase-I screening; active at 100 mg/kg; format: functional, organism-based; design: dose 100 mg/kg; how it was run: as §1
Mus musculus [21] = assay: Anticonvulsant activity in mice, (induced by subcutaneous administration of Metrazol.) after 1 hr (tested for rotarod test only) of administration, for Phase-II screening; format: functional; conditions: sc
Mus musculus [22] = assay: Anticonvulsant activity in mice(induced by maximal electroshock )after 1 hr (tested for rotarod test only) of administration, for Phase-II screening; format: functional
Mus musculus [23] = assay: Rotarod toxicity test in Phase-I screening was determined; Active at 300 mg/kg; format: organism-based; design: dose 300 mg/kg; conditions: in vivo; how it was run: as §1
Mus musculus [24] = assay: Anticonvulsant activity in mice, (induced by subcutaneous administration of Metrazol.) after 2 hr of administration, for Phase-II screening; Inactive; format: functional, organism-based; how it was run: as §3
Mus musculus [25] = assay: Anticonvulsant activity in mice(induced by maximal electroshock )after 2 hr of administration, for Phase-II screening; format: functional; how it was run: as §3
Mus musculus [26] = assay: Anticonvulsant activity in mice, (induced by subcutaneous administration of Metrazol.) after 0.25 hr of administration, for Phase-II screening; format: functional; conditions: sc; how it was run: as §3
Mus musculus [27] = assay: Anticonvulsant activity in mice, induced by subcutaneous administration of Metrazol for Phase-I screening; Active at 100 mg/kg; format: functional, organism-based; design: dose 100 mg/kg; how it was run: as §1

For `O=C1NCCCC1(O)c1ccccc1` (stereo not given), the Rotorod (Mus musculus [1]) was “Not Active”, the MES (Mus musculus [2]) was “inactive” and the scMet (Mus musculus [3]) was “inactive”. The IC50 [4] was > 800 µM.
With `NC(=O)N1c2ccccc2C=Cc2ccccc21` [CARBAMAZEPINE] the ED50 (Mus musculus [5]) was “inactive”, the IC50 [4] was 131 µM and the ED50 (Mus musculus [6]) was 9 mg/kg.
In the case of `CCOC(=O)N1CCCC(OC)(c2ccccc2)C1=O` (stereo not given), the Rotorod (Mus musculus [1]) is reported as “Not Active”, the scMet (Mus musculus [7]) is reported as “Active” and the ED50 (Mus musculus [8]) is reported as 124 mg/kg. The IC50 [4] was 590 µM, the MES (Mus musculus [9]) was “Active” and the TD50 [10] was > 300 mg/kg. The ED50 (Mus musculus [11]) was 225 mg/kg.
For `CN1CCCC(O)(c2ccccc2)C1=O` (stereo not given), the Rotorod (Mus musculus [1]) was “Not Active”, the scMet (Mus musculus [7]) was “Active” and the ED50 (Mus musculus [8]) was 128 mg/kg. For the same molecule, the IC50 [4] was > 800 µM, the TD50 [10] was ~350 mg/kg and the ED50 (Mus musculus [11]) was 84 mg/kg. For the same molecule, the MES (Mus musculus [12]) was “Active”.
In the case of `CCC1(c2ccccc2)OC(=O)N(C)C1=O` (stereo not given), the Rotorod (Mus musculus [13]) is reported as “Active”, the ED50 (Mus musculus [8]) is reported as 45 mg/kg and the scMet (Mus musculus [14]) is reported as “Active”. For the same molecule, the IC50 [4] was 500 µM, the MES (Mus musculus [9]) was “Active” and the TD50 [10] was 504 mg/kg. The ED50 (Mus musculus [11]) was 124 mg/kg.
With `CCC1(c2ccccc2)OC(=O)NC1=O` (stereo not given) the Rotorod (Mus musculus [13]) was “Active”, the ED50 (Mus musculus [8]) was 39 mg/kg and the scMet (Mus musculus [14]) was “Active”. For the same molecule, the ED50 (Mus musculus [15]) was 86 mg/kg, the IC50 [4] was > 800 µM and the MES (Mus musculus [9]) was “Active”. The TD50 [10] was 164 mg/kg.
With `O=C1O[C@]2(c3ccccc3)CCCCCN1C2=O` the MES (Mus musculus [16]) was “Active”, the Rotorod (Mus musculus [17]) was “Active” and the ED50 (Mus musculus [18]) was 66 mg/kg. The ED50 (Mus musculus [19]) was 45 mg/kg, the IC50 [4] was 160 µM and the TD50 [10] was 147 mg/kg. For the same molecule, the scMet (Mus musculus [20]) was “Active”.
With `CN1C(=O)OC(C)(C)C1=O` [TRIMETHADIONE] the ED50 (Mus musculus [21]) was 300 mg/kg, the IC50 [4] was > 1000 µM and the TD50 [10] was 819 mg/kg. For the same molecule, the ED50 (Mus musculus [22]) was 627 mg/kg.
With `COC1(c2ccccc2)CCCNC1=O` (stereo not given) the Rotorod (Mus musculus [23]) was “Active”, the scMet (Mus musculus [7]) was “Active” and the ED50 (Mus musculus [8]) was 50 mg/kg. The IC50 [4] was > 800 µM, the TD50 [10] was 239 mg/kg and the ED50 (Mus musculus [11]) was 120 mg/kg. For the same molecule, the MES (Mus musculus [12]) was “Active”.
For `O=C1NC(=O)C(c2ccccc2)(c2ccccc2)N1` [PHENYTOIN], the ED50 (Mus musculus [24]) was “inactive”, the IC50 [4] was 40 µM and the ED50 (Mus musculus [25]) was 10 mg/kg.
With `O=C1NCCCCC1(O)c1ccccc1` (stereo not given) the ED50 (Mus musculus [26]) was 74 mg/kg, the Rotorod (Mus musculus [23]) was “Active” and the scMet (Mus musculus [7]) was “Active”. For the same molecule, the IC50 [4] was > 800 µM, the ED50 (Mus musculus [6]) was 63 mg/kg and the TD50 [10] was 210 mg/kg. The MES (Mus musculus [12]) was “Active”.
In the case of `O=C1O[C@@]2(c3ccccc3)CCCCN1C2=O`, the Rotorod (Mus musculus [1]) is reported as “Not Active”, the scMet (Mus musculus [7]) is reported as “Active” and the MES (Mus musculus [2]) is reported as “inactive”. It also gave an IC50 [4] of 380 µM.
With `O=C1NCCCCCC1(O)c1ccccc1` (stereo not given) the ED50 (Mus musculus [26]) was 108 mg/kg, the Rotorod (Mus musculus [23]) was “Active” and the scMet (Mus musculus [7]) was “Active”. For the same molecule, the IC50 [4] was > 800 µM, the ED50 (Mus musculus [6]) was 80 mg/kg and the TD50 [10] was 199 mg/kg. The MES (Mus musculus [12]) was “Active”.
For `CCOC(=O)N1CCCCC(O)(c2ccccc2)C1=O` (stereo not given), the Rotorod (Mus musculus [23]) was “Active”, the scMet (Mus musculus [27]) was “Active” and the IC50 [4] was 640 µM. For the same molecule, the ED50 (Mus musculus [6]) was 84 mg/kg, the TD50 [10] was 216 mg/kg and the MES (Mus musculus [12]) was “Active”.
